Test results reported in ChEMBL document CHEMBL1131139, “Synthesis and antibacterial activity of ketolides (6-O-methyl-3-oxoerythromycin derivatives): a new class of antibacterials highly potent against macrolide-resistant and -susceptible respiratory pathogens” (1998).
≈ marks a conversion by molar mass, not a printed value. Values belong to the compound of their own block, whether it stands above or below them.

Key:
Format in all cases: functional
[1] = system: Staphylococcus aureus; experiment: In vitro inhibitory activity against Staphylococcus aureus (EryRi 011GO25i)
Summary of the method: (§1)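 Two-fold agar dilution on Mueller-Hinton agar (pH 7.4). Inoculum from overnight plate cultures suspended in Mueller-Hinton broth, adjusted to 10^9 CFU/mL, diluted 1:200 and spotted by multipoint inoculator at about 10^4 CFU/spot. Plates incubated 37 °C for 20 h. MIC taken as lowest concentration with no visible growth.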

[2] = system: Streptococcus pyogenes; experiment: In vitro inhibitory activity against Streptococcus pyogenes (02A1UC1); summary of the method: as §1
[3] = system: Streptococcus pneumoniae; experiment: In vitro inhibitory activity against Streptococcus pneumoniae (EryRi 030SJ5i); summary of the method: as §1
[4] = system: Staphylococcus aureus; experiment: In vitro inhibitory activity against Staphylococcus aureus (EryRc 011CB20); summary of the method: as §1
[5] = system: Haemophilus influenzae; experiment: In vitro inhibitory activity against Haemophilus influenzae (351HT3); summary of the method: as §1
[6] = system: Staphylococcus epidermidis; experiment: In vitro inhibitory activity against Staphylococcus epidermidis (EryRi 012GO11i); summary of the method: as §1
[7] = system: Streptococcus pneumoniae; experiment: In vitro inhibitory activity against Streptococcus pneumoniae (EryRc 030SJ1); summary of the method: as §1
[8] = system: Haemophilus influenzae; experiment: In vitro inhibitory activity against Haemophilus influenzae (351CB12); summary of the method: as §1
[9] = system: Staphylococcus aureus; experiment: In vitro inhibitory activity against Staphylococcus aureus (011UC4); summary of the method: as §1
[10] = system: Escherichia coli; experiment: In vitro inhibitory activity against Escherichia coli (250 UC5); summary of the method: as §1
[11] = system: Streptococcus pneumoniae; experiment: In vitro inhibitory activity against Streptococcus pneumoniae (032UC1); summary of the method: as §1
[12] = system: Haemophilus; experiment: In vitro inhibitory activity against Haemophilus AmpS (43)
[13] = system: Mus musculus; experiment: In Vivo evaluation for its effective dose against Haemophilus influenzae (351GR1)
Summary of the method: (§2)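 Male Charles River CD1 mice, 20-22 g, 10 per dose group, infected intraperitoneally with 0.5 mL diluted overnight broth culture (physiological buffer or 5% hog mucine) at 10-100 times the minimal lethal dose. Compound suspended in carboxymethylcellulose, 0.5 mL given orally immediately and 4 h postinfection. Survival followed 8-10 days; ED50 (unitary dose protecting 50% from death) by Litchfield-Wilcoxon probit method.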

[14] = system: Haemophilus; experiment: In vitro inhibitory activity against Haemophilus AmpR (37)
[15] = system: Mus musculus; experiment: In Vivo evaluation for its effective dose against Haemophilus influenzae (351RD7 AmpR beta (+)); summary of the method: as §2
[16] = system: Mus musculus; experiment: In Vivo evaluation for its effective dose against Haemophilus influenzae (351TO19 AmpR beta (-)); summary of the method: as §2
[17] = system: Streptococcus sp.; experiment: In vitro inhibitory activity against Streptococci EryR (27)
[18] = system: Mus musculus; experiment: In Vivo evaluation for its effective dose against Streptococcus pyogenes (02A1UC1); summary of the method: as §2
[19] = In vitro inhibitory activity against Pneumococci PenR (65)
[20] = system: Mus musculus; experiment: In Vivo evaluation for its effective dose against Streptococcus pneumoniae (030SJ1 EryRc); summary of the method: as §2
[21] = In vitro inhibitory activity against Pneumococci EryRc (34)
[22] = system: Streptococcus sp.; experiment: In vitro inhibitory activity against Streptococci EryRi (98)
[23] = system: Mus musculus; experiment: In Vivo evaluation for its effective dose against Streptococcus pneumoniae (032UC1); summary of the method: as §2
[24] = system: Enterococcus; experiment: In vitro inhibitory activity against enterococci EryRi (19)
[25] = system: Enterococcus; experiment: In vitro inhibitory activity against enterococci EryRc (13)
[26] = system: Mus musculus; experiment: In Vivo evaluation for its effective dose against Staphylococcus aureus (011GO25 EryRi.; summary of the method: as §2
[27] = system: Mus musculus; experiment: In Vivo evaluation for its effective dose against Streptococcus pneumoniae (030SJ6 EryRc); summary of the method: as §2
[28] = system: Mus musculus; experiment: In Vivo evaluation for its effective dose against Streptococcus pneumoniae (030MV2 EryRc); summary of the method: as §2
[29] = system: Mus musculus; experiment: In Vivo evaluation for its effective dose against Staphylococcus aureus (011UC4).; summary of the method: as §2
[30] = system: Staphylococcus sp.; experiment: In vitro inhibitory activity against Staphylococci EryRi (65)
[31] = system: Mus musculus; experiment: In Vivo evaluation for its effective dose against Streptococcus pneumoniae (030RO1 EryRi); summary of the method: as §2
[32] = system: Mus musculus; experiment: In Vivo evaluation for its effective dose against Streptococcus pneumoniae (030Cr29 EryRc); summary of the method: as §2
[33] = system: Staphylococcus sp.; experiment: In vitro inhibitory activity against Staphylococci EryRc (23)

Structure (SMILES): CC[C@H]1OC(=O)[C@H](C)C(=O)[C@H](C)[C@@H](O[C@@H]2O[C@H](C)C[C@H](N(C)C)[C@H]2O)[C@](C)(OC)C[C@@H](C)/C(=N\OCCNCCN(C)C)[C@H](C)[C@@H](O)[C@]1(C)O
MIC [1]: 5 µg/mL (≈ 6.97 µM)
MIC [2]: 0.15 µg/mL (≈ 0.209 µM)
MIC [3]: 10 µg/mL (≈ 13.9 µM)
MIC [4]: 40 µg/mL (≈ 55.8 µM)
MIC [5]: 40 µg/mL (≈ 55.8 µM)
MIC [6]: 1.2 µg/mL (≈ 1.67 µM)
MIC [7]: 40 µg/mL (≈ 55.8 µM)
MIC [8]: 20 µg/mL (≈ 27.9 µM)
MIC [9]: 0.6 µg/mL (≈ 0.837 µM)
MIC [10]: 40 µg/mL (≈ 55.8 µM)
MIC [11]: 0.15 µg/mL (≈ 0.209 µM)

Structure (SMILES): CC1(C)S[C@@H]2[C@H](NC(=O)[C@H](N)c3ccccc3)C(=O)N2[C@H]1C(=O)O [AMPICILLIN]
MIC50 [12]: 0.3 µg/mL (≈ 0.859 µM)
MIC90 [12]: 0.6 µg/mL (≈ 1.72 µM)
ED50 [13]: 5.5 mg/kg
MIC50 [14]: 1.2 µg/mL (≈ 3.43 µM)
MIC90 [14]: 1 µg/mL (≈ 2.86 µM)
ED50 [15]: > 600 mg/kg
ED50 [16]: 39 mg/kg

Structure (SMILES): CC[C@H]1OC(=O)[C@H](C)[C@@H](O[C@H]2C[C@@](C)(OC)[C@@H](O)[C@H](C)O2)[C@H](C)[C@@H](O[C@@H]2O[C@H](C)C[C@H](N(C)C)[C@H]2O)[C@](C)(O)C[C@@H](C)C(=O)[C@H](C)[C@@H](O)[C@]1(C)O [ERYTHROMYCIN]
MIC50 [12]: 1.2 µg/mL (≈ 1.64 µM)
MIC90 [12]: 5 µg/mL (≈ 6.81 µM)
MIC50 [17]: 5 µg/mL (≈ 6.81 µM)
MIC90 [17]: 40 µg/mL (≈ 54.5 µM)
MIC [1]: 40 µg/mL (≈ 54.5 µM)
ED50 [18]: 300 mg/kg
MIC [2]: 0.08 µg/mL (≈ 0.109 µM)
MIC [3]: 40 µg/mL (≈ 54.5 µM)
MIC50 [19]: 0.6 µg/mL (≈ 0.818 µM)
MIC90 [19]: 40 µg/mL (≈ 54.5 µM)
ED50 [20]: > 100 mg/kg
MIC [4]: 40 µg/mL (≈ 54.5 µM)
MIC50 [21]: 40 µg/mL (≈ 54.5 µM)
MIC90 [21]: 40 µg/mL (≈ 54.5 µM)
ED50 [13]: 346 mg/kg
MIC [5]: 2.5 µg/mL (≈ 3.41 µM)
MIC50 [22]: 20 µg/mL (≈ 27.3 µM)
MIC90 [22]: 40 µg/mL (≈ 54.5 µM)
MIC [6]: 40 µg/mL (≈ 54.5 µM)
MIC [7]: 40 µg/mL (≈ 54.5 µM)
ED50 [23]: 18.3 mg/kg
MIC50 [24]: 2.5 µg/mL (≈ 3.41 µM)
MIC90 [24]: 10 µg/mL (≈ 13.6 µM)
MIC50 [25]: 40 µg/mL (≈ 54.5 µM)
MIC90 [25]: 40 µg/mL (≈ 54.5 µM)
ED50 [26]: > 100 mg/kg
ED50 [27]: > 100 mg/kg
MIC [8]: 2.5 µg/mL (≈ 3.41 µM)
ED50 [28]: > 100 mg/kg
ED50 [29]: 57 mg/kg
MIC50 [14]: 1.2 µg/mL (≈ 1.64 µM)
MIC90 [14]: 10 µg/mL (≈ 13.6 µM)
ED50 [15]: 326 mg/kg
MIC [9]: 0.3 µg/mL (≈ 0.409 µM)
MIC [10]: 40 µg/mL (≈ 54.5 µM)
MIC50 [30]: 40 µg/mL (≈ 54.5 µM)
MIC90 [30]: 40 µg/mL (≈ 54.5 µM)
ED50 [31]: > 100 mg/kg
MIC [11]: 0.08 µg/mL (≈ 0.109 µM)
ED50 [32]: > 100 mg/kg
ED50 [16]: 442 mg/kg
MIC50 [33]: 40 µg/mL (≈ 54.5 µM)
MIC90 [33]: 40 µg/mL (≈ 54.5 µM)

Other lines, results leading:

MIC [1]: 0.6 µg/mL (≈ 0.979 µM)
MIC [2]: 0.04 µg/mL (≈ 0.0653 µM)
MIC [3]: 2.5 µg/mL (≈ 4.08 µM)
MIC [4]: 40 µg/mL (≈ 65.3 µM)
MIC [5]: 5 µg/mL (≈ 8.16 µM)
MIC [6]: 10 µg/mL (≈ 16.3 µM)
MIC [7]: 5 µg/mL (≈ 8.16 µM)
MIC [8]: 5 µg/mL (≈ 8.16 µM)
MIC [9]: 0.6 µg/mL (≈ 0.979 µM)
MIC [10]: 40 µg/mL (≈ 65.3 µM)
MIC [11]: 0.02 µg/mL (≈ 0.0326 µM)
Structure (SMILES): CC[C@H]1OC(=O)[C@H](C)C(=O)[C@H](C)[C@@H](O[C@@H]2O[C@H](C)C[C@H](N(C)C)[C@H]2O)[C@](C)(OC)C[C@@H](C)C(=O)[C@H](C)[C@H]2NC(=O)O[C@@]21C

MIC [1]: 0.6 µg/mL (≈ 0.941 µM)
MIC [2]: 0.08 µg/mL (≈ 0.125 µM)
MIC [3]: 40 µg/mL (≈ 62.7 µM)
MIC [4]: 40 µg/mL (≈ 62.7 µM)
MIC [5]: 5 µg/mL (≈ 7.84 µM)
MIC [6]: 0.3 µg/mL (≈ 0.47 µM)
MIC [7]: 40 µg/mL (≈ 62.7 µM)
MIC [8]: 5 µg/mL (≈ 7.84 µM)
MIC [9]: 0.3 µg/mL (≈ 0.47 µM)
MIC [10]: 40 µg/mL (≈ 62.7 µM)
MIC [11]: 0.02 µg/mL (≈ 0.0314 µM)
Structure (SMILES): CC[C@H]1OC(=O)[C@H](C)C(=O)[C@H](C)[C@@H](O[C@@H]2O[C@H](C)C[C@H](N(C)C)[C@H]2O)[C@](C)(OC)C[C@@H](C)C2=NCCN3C(=O)O[C@@]1(C)[C@H]3[C@H]2C

MIC [1]: 0.3 µg/mL (≈ 0.363 µM)
MIC [2]: 0.02 µg/mL (≈ 0.0242 µM)
MIC [3]: 0.08 µg/mL (≈ 0.0968 µM)
MIC [4]: 40 µg/mL (≈ 48.4 µM)
MIC [5]: 2.5 µg/mL (≈ 3.03 µM)
MIC [6]: 0.08 µg/mL (≈ 0.0968 µM)
MIC [7]: 20 µg/mL (≈ 24.2 µM)
MIC [8]: 2.5 µg/mL (≈ 3.03 µM)
MIC [9]: 0.08 µg/mL (≈ 0.0968 µM)
MIC [10]: 40 µg/mL (≈ 48.4 µM)
MIC [11]: 0.02 µg/mL (≈ 0.0242 µM)
Structure (SMILES): CC[C@H]1OC(=O)[C@H](C)C(=O)[C@H](C)[C@@H](O[C@@H]2O[C@H](C)C[C@H](N(C)C)[C@H]2O)[C@](C)(OC)C[C@@H](C)C(=O)[C@H](C)[C@H]2N(CCCCc3ccnc4c(OC)cccc34)C(=O)O[C@]12C

MIC [1]: 0.15 µg/mL (≈ 0.181 µM)
MIC [2]: 0.02 µg/mL (≈ 0.0242 µM)
MIC [3]: 0.15 µg/mL (≈ 0.181 µM)
MIC [4]: 40 µg/mL (≈ 48.4 µM)
MIC [5]: 0.6 µg/mL (≈ 0.725 µM)
MIC [6]: 0.15 µg/mL (≈ 0.181 µM)
MIC [7]: 2.5 µg/mL (≈ 3.02 µM)
MIC [8]: 1.2 µg/mL (≈ 1.45 µM)
MIC [9]: 0.04 µg/mL (≈ 0.0484 µM)
MIC [10]: 40 µg/mL (≈ 48.4 µM)
MIC [11]: 0.02 µg/mL (≈ 0.0242 µM)
Structure (SMILES): CC[C@H]1OC(=O)[C@H](C)C(=O)[C@H](C)[C@@H](O[C@@H]2O[C@H](C)C[C@H](N(C)C)[C@H]2O)[C@](C)(OC)C[C@@H](C)C(=O)[C@@H](C)[C@H]2N(NCCCc3ccnc4c(OC)cccc34)C(=O)O[C@]12C
